The target of experiment [1] is T1, Toll-like receptor 1/2 (Homo sapiens, UniProt O60603+Q15399). Put plainly: Agonist activity at TLR1/TLR2 in human THP-1 derived macrophages assessed as stimulation of TNF alpha release measured for 4 hrs by ELISA based assay. Type of experiment: cell-based. The method in brief: (§1)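 THP-1 cells differentiated with 100 nM PMA in RPMI/10% FBS for 24 h, washed, then rested 24 h in fresh medium. Seeded at 0.5 × 10⁵ cells/well and exposed to graded compound concentrations for 4 h, with final DMSO held at 0.1%. LPS served as positive control and DMSO as negative control. Supernatant human TNF-α was read by ELISA. EC50 from duplicate means.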
Background: In an ELISA, binding on a coated surface is turned into a signal by an enzyme label.

Experiment [2] deals with T1, Toll-like receptor 1/2. Briefly: Agonist activity at TLR1/TLR2 in human THP-1 derived macrophages assessed as stimulation of TNF alpha release measured for 4 hrs by ELISA based assay relative to diprovocim-1. Type of experiment: cell-based. Also noted: Activity: concentration or dose not given beside the values. To be noted: filed as agonist. An outline of the steps: as §1

In experiment [3] the target is Toll-like receptor 1/2 (Mus musculus, UniProt Q9EPQ1+Q9QUN7). Put plainly: Agonist activity at TLR1/TLR2 in wild type C57BL/6J mouse macrophages assessed as stimulation of TNF alpha release measured for 4 hrs by ELISA based assay. Type of experiment: cell-based, Macrophage. The method in brief:
(§2)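 Thioglycolate-elicited peritoneal macrophages from wild type C57BL/6J mice, harvested by PBS lavage 4 d after i.p. 4% thioglycolate. Cultured in DMEM/10% FBS at 37 °C, 5% CO2, seeded at 1 × 10⁵ cells/well and exposed to graded compound concentrations for 4 h, with final DMSO ≤0.5% held constant. LPS served as positive control. Supernatant mouse TNF-α was read by ELISA. EC50 from duplicate means.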

In experiment [4] the target is Toll-like receptor 1/2 (Mus musculus) (UniProt Q9QUN7+Q9EPQ1). Briefly: Agonist activity at TLR1/TLR2 in wild type C57BL/6J mouse macrophages assessed as stimulation of TNF alpha release measured for 4 hrs by ELISA based assay relative to diprovocim-1. Type of experiment: cell-based. Further details: Activity: concentration or dose not given beside the values. As to conditions: Macrophage, filed as agonist. An outline of the steps:
as §2

Usually EC50 stands for the concentration that produces a half-maximal response. As a reminder, the Emax is the greatest response seen or fitted, relative to the assay's reference.

Bounds are passed on as bounds.

T1 sequence (O60603 whole entry): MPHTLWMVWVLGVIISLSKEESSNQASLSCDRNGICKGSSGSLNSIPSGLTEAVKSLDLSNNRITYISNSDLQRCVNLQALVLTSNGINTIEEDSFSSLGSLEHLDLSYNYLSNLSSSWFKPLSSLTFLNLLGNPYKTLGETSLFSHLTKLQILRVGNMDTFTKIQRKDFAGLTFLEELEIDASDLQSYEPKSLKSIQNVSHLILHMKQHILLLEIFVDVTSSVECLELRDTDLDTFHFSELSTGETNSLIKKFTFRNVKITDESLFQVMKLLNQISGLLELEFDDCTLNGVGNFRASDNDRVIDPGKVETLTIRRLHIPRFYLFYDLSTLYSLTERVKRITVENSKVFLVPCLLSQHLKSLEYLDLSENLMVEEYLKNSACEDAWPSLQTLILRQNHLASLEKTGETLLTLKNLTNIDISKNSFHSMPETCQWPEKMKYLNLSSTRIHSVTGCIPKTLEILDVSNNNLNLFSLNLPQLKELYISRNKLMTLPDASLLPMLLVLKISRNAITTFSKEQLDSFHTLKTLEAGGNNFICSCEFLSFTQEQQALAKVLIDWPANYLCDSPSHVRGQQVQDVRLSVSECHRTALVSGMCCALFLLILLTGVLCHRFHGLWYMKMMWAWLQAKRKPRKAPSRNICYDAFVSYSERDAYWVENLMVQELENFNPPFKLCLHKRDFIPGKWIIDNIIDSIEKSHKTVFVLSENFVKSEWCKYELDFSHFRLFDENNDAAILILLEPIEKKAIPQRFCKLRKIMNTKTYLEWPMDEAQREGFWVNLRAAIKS
T1 sequence (Q15399 whole entry): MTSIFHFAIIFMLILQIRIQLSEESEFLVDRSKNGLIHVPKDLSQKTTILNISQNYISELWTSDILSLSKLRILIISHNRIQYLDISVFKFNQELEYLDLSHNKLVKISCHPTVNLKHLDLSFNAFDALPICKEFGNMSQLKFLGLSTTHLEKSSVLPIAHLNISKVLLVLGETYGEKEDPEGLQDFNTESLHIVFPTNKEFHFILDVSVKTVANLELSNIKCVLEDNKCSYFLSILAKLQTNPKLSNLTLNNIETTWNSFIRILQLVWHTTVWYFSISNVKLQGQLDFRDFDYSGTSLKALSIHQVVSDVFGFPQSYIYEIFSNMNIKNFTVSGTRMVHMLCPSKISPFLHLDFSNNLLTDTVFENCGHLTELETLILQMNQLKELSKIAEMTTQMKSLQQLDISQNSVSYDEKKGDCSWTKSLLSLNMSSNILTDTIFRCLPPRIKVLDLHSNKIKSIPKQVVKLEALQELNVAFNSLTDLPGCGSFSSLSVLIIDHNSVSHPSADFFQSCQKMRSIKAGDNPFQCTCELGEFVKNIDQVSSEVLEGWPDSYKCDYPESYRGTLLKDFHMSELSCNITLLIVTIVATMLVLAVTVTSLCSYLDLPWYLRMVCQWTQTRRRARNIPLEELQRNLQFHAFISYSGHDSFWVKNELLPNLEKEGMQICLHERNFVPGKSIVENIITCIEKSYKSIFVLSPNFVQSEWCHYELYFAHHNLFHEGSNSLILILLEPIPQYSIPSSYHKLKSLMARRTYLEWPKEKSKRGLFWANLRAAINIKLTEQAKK
Sequence of Toll-like receptor 1/2 (Mus musculus, UniProt Q9EPQ1+Q9QUN7) (Q9QUN7 whole entry): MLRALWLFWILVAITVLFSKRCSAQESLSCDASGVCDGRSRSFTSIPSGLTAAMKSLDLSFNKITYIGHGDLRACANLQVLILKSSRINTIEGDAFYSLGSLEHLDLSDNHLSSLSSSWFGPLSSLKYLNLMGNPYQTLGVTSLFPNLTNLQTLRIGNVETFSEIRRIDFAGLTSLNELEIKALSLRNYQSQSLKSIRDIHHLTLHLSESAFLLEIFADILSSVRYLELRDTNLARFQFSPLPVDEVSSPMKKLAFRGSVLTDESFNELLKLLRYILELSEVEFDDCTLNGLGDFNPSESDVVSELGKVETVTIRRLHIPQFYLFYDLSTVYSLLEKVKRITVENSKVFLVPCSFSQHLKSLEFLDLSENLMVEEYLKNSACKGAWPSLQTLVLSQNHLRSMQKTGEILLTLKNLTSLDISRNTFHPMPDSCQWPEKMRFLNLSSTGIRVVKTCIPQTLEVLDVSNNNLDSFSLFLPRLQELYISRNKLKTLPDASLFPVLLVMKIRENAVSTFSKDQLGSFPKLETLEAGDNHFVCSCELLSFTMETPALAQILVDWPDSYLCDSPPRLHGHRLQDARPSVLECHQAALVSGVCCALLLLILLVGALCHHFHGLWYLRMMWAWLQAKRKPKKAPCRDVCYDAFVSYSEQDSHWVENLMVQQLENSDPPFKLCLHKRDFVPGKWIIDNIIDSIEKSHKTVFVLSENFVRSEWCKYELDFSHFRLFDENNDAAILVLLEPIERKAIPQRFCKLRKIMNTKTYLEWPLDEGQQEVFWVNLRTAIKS
Sequence of Toll-like receptor 1/2 (Mus musculus, UniProt Q9EPQ1+Q9QUN7) (Q9EPQ1 whole entry): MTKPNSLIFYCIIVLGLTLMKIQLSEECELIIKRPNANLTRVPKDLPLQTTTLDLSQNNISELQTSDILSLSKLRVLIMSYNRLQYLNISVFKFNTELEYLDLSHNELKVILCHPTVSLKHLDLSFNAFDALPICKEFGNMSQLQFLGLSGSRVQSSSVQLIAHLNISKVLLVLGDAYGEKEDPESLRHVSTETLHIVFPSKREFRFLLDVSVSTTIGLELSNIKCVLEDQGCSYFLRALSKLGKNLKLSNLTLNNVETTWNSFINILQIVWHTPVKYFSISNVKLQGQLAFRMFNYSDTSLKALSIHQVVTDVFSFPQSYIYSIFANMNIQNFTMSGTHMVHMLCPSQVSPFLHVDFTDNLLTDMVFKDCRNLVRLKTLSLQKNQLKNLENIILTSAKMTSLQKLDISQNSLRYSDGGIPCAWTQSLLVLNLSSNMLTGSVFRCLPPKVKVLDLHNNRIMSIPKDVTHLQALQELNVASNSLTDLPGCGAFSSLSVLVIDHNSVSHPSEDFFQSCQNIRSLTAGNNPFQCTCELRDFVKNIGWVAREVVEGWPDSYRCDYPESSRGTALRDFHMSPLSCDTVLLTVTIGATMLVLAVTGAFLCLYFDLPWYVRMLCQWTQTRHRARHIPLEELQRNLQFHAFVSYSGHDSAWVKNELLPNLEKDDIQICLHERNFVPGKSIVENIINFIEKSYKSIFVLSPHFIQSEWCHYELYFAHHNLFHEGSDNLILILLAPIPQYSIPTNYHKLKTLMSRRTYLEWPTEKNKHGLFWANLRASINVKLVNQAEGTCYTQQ

Regarding `O=C(O)[C@@H]1CN(C(=O)c2ccc(C(=O)N3C[C@@H](C(=O)N[C@H]4C[C@@H]4c4ccccc4)[C@H](C(=O)N[C@H]4C[C@@H]4c4ccccc4)C3)cc2)C[C@H]1C(=O)N[C@H]1C[C@@H]1c1ccccc1`, the 50% effective concentration (EC50) on Toll-like receptor 1/2 [1] was 200 nM; at Toll-like receptor 1/2 [3] it was greater than 5000 nM. The Activity on Toll-like receptor 1/2 [2] was 110%.

Regarding `CCCCCCCCCCCCNC(=O)[C@@H]1CN(C(=O)c2ccc(C(=O)N3C[C@@H](C(=O)N[C@H]4C[C@@H]4c4ccccc4)[C@H](C(=O)N[C@H]4C[C@@H]4c4ccccc4)C3)cc2)C[C@H]1C(=O)N[C@H]1C[C@@H]1c1ccccc1`, the EC50 at Toll-like receptor 1/2 [1] is 0.1 nM; on Toll-like receptor 1/2 [3], 2.1 nM. The figures for the maximal response (Emax) (at Toll-like receptor 1/2 [2]; in experiment [4]) were 110% and 100%, respectively.

`COC(=O)CCCCCCCNC(=O)[C@@H]1CN(C(=O)c2ccc(C(=O)N3C[C@@H](C(=O)N[C@H]4C[C@@H]4c4ccccc4)[C@H](C(=O)N[C@H]4C[C@@H]4c4ccccc4)C3)cc2)C[C@H]1C(=O)N[C@H]1C[C@@H]1c1ccccc1`: the EC50 on Toll-like receptor 1/2 [1] is 3.8 nM; on Toll-like receptor 1/2 [3], 240 nM.

With `CCCCCCNC(=O)[C@@H]1CN(C(=O)c2ccc(C(=O)N3C[C@@H](C(=O)N[C@H]4C[C@@H]4c4ccccc4)[C@H](C(=O)N[C@H]4C[C@@H]4c4ccccc4)C3)cc2)C[C@H]1C(=O)N[C@H]1C[C@@H]1c1ccccc1`, the EC50 was found to be 0.25 nM at Toll-like receptor 1/2 [1] and 80 nM at Toll-like receptor 1/2 [3]. In addition, the maximal response (Emax) is 100% on Toll-like receptor 1/2 [2] and 150% in experiment [4].

For the molecule `CCCCCCCCCCCCCCCCNC(=O)[C@@H]1CN(C(=O)c2ccc(C(=O)N3C[C@@H](C(=O)N[C@H]4C[C@@H]4c4ccccc4)[C@H](C(=O)N[C@H]4C[C@@H]4c4ccccc4)C3)cc2)C[C@H]1C(=O)N[C@H]1C[C@@H]1c1ccccc1`, the 50% effective concentration (EC50) came out at 0.5 nM on Toll-like receptor 1/2 [1] and 2.6 nM at Toll-like receptor 1/2 [3]. For the same molecule, the maximal response (Emax) is 110% on Toll-like receptor 1/2 [2] and 75% in experiment [4].

Consider `CCCCCCCCCCCCCCNC(=O)[C@@H]1CN(C(=O)c2ccc(C(=O)N3C[C@@H](C(=O)N[C@H]4C[C@@H]4c4ccccc4)[C@H](C(=O)N[C@H]4C[C@@H]4c4ccccc4)C3)cc2)C[C@H]1C(=O)N[C@H]1C[C@@H]1c1ccccc1`, for which the EC50 on Toll-like receptor 1/2 [1] came out at 0.1 nM; at Toll-like receptor 1/2 [3] it was 1.1 nM. The Emax worked out at 150% on Toll-like receptor 1/2 [2] and 100% in experiment [4].

Take `O=C(NCCCCCCCCCCO)[C@@H]1CN(C(=O)c2ccc(C(=O)N3C[C@@H](C(=O)N[C@H]4C[C@@H]4c4ccccc4)[C@H](C(=O)N[C@H]4C[C@@H]4c4ccccc4)C3)cc2)C[C@H]1C(=O)N[C@H]1C[C@@H]1c1ccccc1`: the EC50 at Toll-like receptor 1/2 [1] was determined as 0.5 nM; on Toll-like receptor 1/2 [3], 50 nM.

Consider `CC(C)(C)OC(=O)CCOCCOCCOCCNC(=O)[C@@H]1CN(C(=O)c2ccc(C(=O)N3C[C@@H](C(=O)N[C@H]4C[C@@H]4c4ccccc4)[C@H](C(=O)N[C@H]4C[C@@H]4c4ccccc4)C3)cc2)C[C@H]1C(=O)N[C@H]1C[C@@H]1c1ccccc1`, for which the 50% effective concentration (EC50) at Toll-like receptor 1/2 [3] stood at 500 nM.

For the molecule `COC(=O)CCCCCCCCCCCNC(=O)[C@@H]1CN(C(=O)c2ccc(C(=O)N3C[C@@H](C(=O)N[C@H]4C[C@@H]4c4ccccc4)[C@H](C(=O)N[C@H]4C[C@@H]4c4ccccc4)C3)cc2)C[C@H]1C(=O)N[C@H]1C[C@@H]1c1ccccc1`, the EC50 on Toll-like receptor 1/2 [1] turned out to be 0.2 nM. Also, the Activity (at Toll-like receptor 1/2 [2]; in experiment [4]) was 100% each time.

Regarding `COC(=O)CCOCCOCCOCCNC(=O)[C@@H]1CN(C(=O)c2ccc(C(=O)N3C[C@@H](C(=O)N[C@H]4C[C@@H]4c4ccccc4)[C@H](C(=O)N[C@H]4C[C@@H]4c4ccccc4)C3)cc2)C[C@H]1C(=O)N[C@H]1C[C@@H]1c1ccccc1`, at Toll-like receptor 1/2 [2], the Activity was found to be 110%. Further, at Toll-like receptor 1/2 [3], the EC50 was greater than 500 nM.

With `C[C@@H](NC(=O)OC(C)(C)C)C(=O)OCCCCCCCCCCCCNC(=O)[C@@H]1CN(C(=O)c2ccc(C(=O)N3C[C@@H](C(=O)N[C@H]4C[C@@H]4c4ccccc4)[C@H](C(=O)N[C@H]4C[C@@H]4c4ccccc4)C3)cc2)C[C@H]1C(=O)N[C@H]1C[C@@H]1c1ccccc1`, the results for the Activity (at Toll-like receptor 1/2 [2]; in experiment [4]) were 110% and 200%, respectively.

Consider `O=C(CNC(=O)C(=O)O)OCCCCCCCCCCCCNC(=O)[C@@H]1CN(C(=O)c2ccc(C(=O)N3C[C@@H](C(=O)N[C@H]4C[C@@H]4c4ccccc4)[C@H](C(=O)N[C@H]4C[C@@H]4c4ccccc4)C3)cc2)C[C@H]1C(=O)N[C@H]1C[C@@H]1c1ccccc1`, for which the results for the Activity (at Toll-like receptor 1/2 [2]; in experiment [4]) were 120% and 250%, respectively.

For the molecule `CC[C@H](C)[C@H](NC(=O)OC(C)(C)C)C(=O)OCCCCCCCCCCCCNC(=O)[C@@H]1CN(C(=O)c2ccc(C(=O)N3C[C@@H](C(=O)N[C@H]4C[C@@H]4c4ccccc4)[C@H](C(=O)N[C@H]4C[C@@H]4c4ccccc4)C3)cc2)C[C@H]1C(=O)N[C@H]1C[C@@H]1c1ccccc1`, the Activity turned out to be 100% on Toll-like receptor 1/2 [2] and 140% in experiment [4].

Turning to `CC(C)(C)OC(=O)Nc1ccc(C(=O)OCCCCCCCCCCCCNC(=O)[C@@H]2CN(C(=O)c3ccc(C(=O)N4C[C@@H](C(=O)N[C@H]5C[C@@H]5c5ccccc5)[C@H](C(=O)N[C@H]5C[C@@H]5c5ccccc5)C4)cc3)C[C@H]2C(=O)N[C@H]2C[C@@H]2c2ccccc2)cc1`, the Activity was 90% at Toll-like receptor 1/2 [2] and 540% in experiment [4].

With `COC(=O)CCCCCCCCCNC(=O)[C@@H]1CN(C(=O)c2ccc(C(=O)N3C[C@@H](C(=O)N[C@H]4C[C@@H]4c4ccccc4)[C@H](C(=O)N[C@H]4C[C@@H]4c4ccccc4)C3)cc2)C[C@H]1C(=O)N[C@H]1C[C@@H]1c1ccccc1`, the concentration giving a half-maximal response (EC50) at Toll-like receptor 1/2 [1] turned out to be 0.37 nM; at Toll-like receptor 1/2 [3], 17 nM.

On to `COC(=O)NCC(=O)OCCCCCCCCCCCCNC(=O)[C@@H]1CN(C(=O)c2ccc(C(=O)N3C[C@@H](C(=O)N[C@H]4C[C@@H]4c4ccccc4)[C@H](C(=O)N[C@H]4C[C@@H]4c4ccccc4)C3)cc2)C[C@H]1C(=O)N[C@H]1C[C@@H]1c1ccccc1`, for which the results for the Activity (on Toll-like receptor 1/2 [2]; in experiment [4]) were 100% and 120%, respectively.

As for `CC(C)(C)OC(=O)NCC(=O)NCCCCCCCCCCCCNC(=O)[C@@H]1CN(C(=O)c2ccc(C(=O)N3C[C@@H](C(=O)N[C@H]4C[C@@H]4c4ccccc4)[C@H](C(=O)N[C@H]4C[C@@H]4c4ccccc4)C3)cc2)C[C@H]1C(=O)N[C@H]1C[C@@H]1c1ccccc1`, the Activity (on Toll-like receptor 1/2 [2]; in experiment [4]) was 90% in each case.

For `CC(C)(C)OC(=O)NNC(=O)OCCCCCCCCCCCCNC(=O)[C@@H]1CN(C(=O)c2ccc(C(=O)N3C[C@@H](C(=O)N[C@H]4C[C@@H]4c4ccccc4)[C@H](C(=O)N[C@H]4C[C@@H]4c4ccccc4)C3)cc2)C[C@H]1C(=O)N[C@H]1C[C@@H]1c1ccccc1`, the Activity on Toll-like receptor 1/2 [2] is 100%; in experiment [4] it was 220%.

In the case of `NCCCCCCCCCCCCNC(=O)[C@@H]1CN(C(=O)c2ccc(C(=O)N3C[C@@H](C(=O)N[C@H]4C[C@@H]4c4ccccc4)[C@H](C(=O)N[C@H]4C[C@@H]4c4ccccc4)C3)cc2)C[C@H]1C(=O)N[C@H]1C[C@@H]1c1ccccc1`, the Activity on Toll-like receptor 1/2 [2] amounted to 140%; in experiment [4], 130%.

`O=C(NCCCCCCCCc1ccc(O)cc1)[C@@H]1CN(C(=O)c2ccc(C(=O)N3C[C@@H](C(=O)N[C@H]4C[C@@H]4c4ccccc4)[C@H](C(=O)N[C@H]4C[C@@H]4c4ccccc4)C3)cc2)C[C@H]1C(=O)N[C@H]1C[C@@H]1c1ccccc1`: the Activity stood at 90% on Toll-like receptor 1/2 [2] and 380% in experiment [4].

With `O=C(NCCCCCCCCCCCCO)[C@@H]1CN(C(=O)c2ccc(C(=O)N3C[C@@H](C(=O)N[C@H]4C[C@@H]4c4ccccc4)[C@H](C(=O)N[C@H]4C[C@@H]4c4ccccc4)C3)cc2)C[C@H]1C(=O)N[C@H]1C[C@@H]1c1ccccc1`, the Activity was 90% at Toll-like receptor 1/2 [2] and 110% in experiment [4].

As for `C[C@H](NC(=O)OC(C)(C)C)C(=O)OCCCCCCCCCCCCNC(=O)[C@@H]1CN(C(=O)c2ccc(C(=O)N3C[C@@H](C(=O)N[C@H]4C[C@@H]4c4ccccc4)[C@H](C(=O)N[C@H]4C[C@@H]4c4ccccc4)C3)cc2)C[C@H]1C(=O)N[C@H]1C[C@@H]1c1ccccc1`, the Activity on Toll-like receptor 1/2 [2] turned out to be 80%; in experiment [4], 200%.

Consider `CC(C)(C)OC(=O)NCCCCCCCCCCCCNC(=O)[C@@H]1CN(C(=O)c2ccc(C(=O)N3C[C@@H](C(=O)N[C@H]4C[C@@H]4c4ccccc4)[C@H](C(=O)N[C@H]4C[C@@H]4c4ccccc4)C3)cc2)C[C@H]1C(=O)N[C@H]1C[C@@H]1c1ccccc1`, for which the Activity worked out at 70% at Toll-like receptor 1/2 [2] and 120% in experiment [4].

Regarding `O=C(CO)OCCCCCCCCCCCCNC(=O)[C@@H]1CN(C(=O)c2ccc(C(=O)N3C[C@@H](C(=O)N[C@H]4C[C@@H]4c4ccccc4)[C@H](C(=O)N[C@H]4C[C@@H]4c4ccccc4)C3)cc2)C[C@H]1C(=O)N[C@H]1C[C@@H]1c1ccccc1`, the Activity came out at 100% on Toll-like receptor 1/2 [2] and 140% in experiment [4].

Take `CC(C)(C)OC(=O)/C=C/C(=O)NCC(=O)OCCCCCCCCCCCCNC(=O)[C@@H]1CN(C(=O)c2ccc(C(=O)N3C[C@@H](C(=O)N[C@H]4C[C@@H]4c4ccccc4)[C@H](C(=O)N[C@H]4C[C@@H]4c4ccccc4)C3)cc2)C[C@H]1C(=O)N[C@H]1C[C@@H]1c1ccccc1`: the Activity on Toll-like receptor 1/2 [2] is 90%; in experiment [4] it was 110%.

Turning to `Nc1ccc(CCCCCCCCNC(=O)[C@@H]2CN(C(=O)c3ccc(C(=O)N4C[C@@H](C(=O)N[C@H]5C[C@@H]5c5ccccc5)[C@H](C(=O)N[C@H]5C[C@@H]5c5ccccc5)C4)cc3)C[C@H]2C(=O)N[C@H]2C[C@@H]2c2ccccc2)cc1`, the Activity turned out to be 100% at Toll-like receptor 1/2 [2] and 250% in experiment [4].
